Our source for the IC50, inhibition and Activity values is ChEMBL document CHEMBL4152221, “Synthesis and structure-activity relationship of furoquinolinediones as inhibitors of Tyrosyl-DNA phosphodiesterase 2 (TDP2)” (Eur J Med Chem, 2018).

Active and inactive are the calls of the source.

Experiment [1] concerns the target T1, Tyrosyl-DNA phosphodiesterase 2 (Homo sapiens, UniProt O95551).
T1 sequence (O95551 whole entry): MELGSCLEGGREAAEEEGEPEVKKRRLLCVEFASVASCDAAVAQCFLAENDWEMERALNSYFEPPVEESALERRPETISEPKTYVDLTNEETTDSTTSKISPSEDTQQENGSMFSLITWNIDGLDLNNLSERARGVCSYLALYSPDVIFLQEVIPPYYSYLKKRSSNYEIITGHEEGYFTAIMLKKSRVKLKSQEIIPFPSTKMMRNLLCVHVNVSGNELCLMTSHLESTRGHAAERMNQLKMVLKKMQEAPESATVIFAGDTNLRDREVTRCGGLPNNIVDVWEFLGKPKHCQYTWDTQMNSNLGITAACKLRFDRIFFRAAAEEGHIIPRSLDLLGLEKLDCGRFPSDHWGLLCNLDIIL
The experiment can be described thus: (§1) Inhibition of recombinant human TDP2 using TY18 (alpha-[32P]-cordycepin-3'-labeled) as substrate after 15 mins by PAGE analysis. The method in brief:
(§2)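 32P-cordycepin-3'-labeled TY18 substrate at 1 nM with 25 pM recombinant human TDP2, 15 min at room temperature. Buffer: 50 mM Tris-HCl pH 7.5, 80 mM KCl, 5 mM MgCl2, 0.1 mM EDTA, 1 mM DTT, 40 μg/mL BSA, 0.01% Tween 20. Six or eight three-fold dilutions up to 111 μM. Gel densitometry; IC50 is mean ± SD of ≥3 independent experiments. Positive control: SV-163.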

Experiment [2] addresses T2, Tyrosyl-DNA phosphodiesterase 1 (Homo sapiens, UniProt Q9NUW8). Kind of experiment: Inhibition of recombinant TDP1 (unknown origin) using 5'-[32P]-labeled N14Y as substrate after 15 mins by PAGE analysis. The method in brief: (§3)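 5'-32P-labeled N14Y (3'-phosphotyrosyl single-stranded oligo) at 1 nM with 10 pM recombinant TDP1, 15 min at room temperature. Three-fold dilutions up to 111 μM. Gels scanned and quantified by densitometry. Positive control: AM-8-3.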

Experiment [3] concerns the target T3, Tyrosyl-DNA phosphodiesterase 2 (Homo sapiens) (UniProt O95551).
T3 sequence (whole entry): T1 sequence (O95551 whole entry)
The experiment can be described thus: Inhibition of recombinant human TDP2 at 111 uM using alpha-[32P]-cordycepin-3'-labeled TY18 as substrate after 15 mins by PAGE analysis. The method, boiled down:
as §2

Experiment [4] concerns the target T3, Tyrosyl-DNA phosphodiesterase 2 (Homo sapiens). Described as §1. The method, boiled down: as §2
Experiment [5] addresses T2, Tyrosyl-DNA phosphodiesterase 1. Kind of experiment: Inhibition of recombinant TDP1 (unknown origin) at 111 uM using 5'-[32P]-labeled N14Y as substrate after 15 mins by PAGE analysis. The method in brief:
as §3

Experiment [6] addresses T4, DNA topoisomerase 1 (Homo sapiens) (UniProt P11387).
T4 sequence (whole entry): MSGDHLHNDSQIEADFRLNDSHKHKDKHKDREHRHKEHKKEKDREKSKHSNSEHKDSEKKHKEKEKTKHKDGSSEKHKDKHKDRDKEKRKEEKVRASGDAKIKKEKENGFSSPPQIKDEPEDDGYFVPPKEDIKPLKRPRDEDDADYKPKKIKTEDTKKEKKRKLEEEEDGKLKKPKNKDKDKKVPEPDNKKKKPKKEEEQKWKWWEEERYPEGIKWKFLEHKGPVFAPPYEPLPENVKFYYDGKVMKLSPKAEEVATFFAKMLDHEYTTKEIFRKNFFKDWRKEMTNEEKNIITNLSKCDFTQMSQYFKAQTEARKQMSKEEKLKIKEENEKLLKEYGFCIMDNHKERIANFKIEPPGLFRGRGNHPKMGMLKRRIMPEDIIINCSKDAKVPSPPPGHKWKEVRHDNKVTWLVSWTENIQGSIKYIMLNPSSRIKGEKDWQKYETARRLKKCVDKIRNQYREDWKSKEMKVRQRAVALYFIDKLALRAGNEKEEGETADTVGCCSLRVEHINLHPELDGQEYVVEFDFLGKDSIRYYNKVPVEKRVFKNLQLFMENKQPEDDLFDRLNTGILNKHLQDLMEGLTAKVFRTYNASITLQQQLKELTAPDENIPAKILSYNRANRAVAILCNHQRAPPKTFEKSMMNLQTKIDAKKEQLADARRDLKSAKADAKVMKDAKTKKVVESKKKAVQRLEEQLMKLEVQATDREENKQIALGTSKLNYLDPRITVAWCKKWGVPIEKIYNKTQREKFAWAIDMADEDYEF
Kind of experiment: Inhibition of Top1 (unknown origin) assessed as decrease in relaxation of supercoiled pBR322 DNA at 25 uM. The method, boiled down: (§4)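 Supercoiled pBR322 plasmid incubated with TOP1 or TOP2 enzyme, with or without test compound at 25 μM. Relaxed and supercoiled forms separated on agarose gel. Positive controls: camptothecin for TOP1, etoposide for TOP2.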

Experiment [7] has as its target T1, Tyrosyl-DNA phosphodiesterase 2. Kind of experiment: Inhibition of human TDP2 expressed in TDP2 deficient chicken DT40 whole cell extracts using TY19 DNA as substrate after 15 mins by PAGE analysis. The method, boiled down: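 Extract from 1×10^7 TDP2-knockout DT40 cells complemented with human TDP2, lysed 15 min on ice, spun at 12000 g for 10 min, stored at -80 °C. TY19 substrate at 1 nM with 5 μg/mL extract, ±inhibitor, 15 min at room temperature in LMP2 buffer. Gel densitometry. IC50 is mean ± SD of ≥3 independent experiments.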

For the next experiment, the species on record is Homo sapiens. The experiment can be described thus: Inhibition of Top2 (unknown origin) assessed as decrease in relaxation of supercoiled pBR322 DNA at 25 uM. The method in brief:
as §4

The target of experiment [8] is DNA topoisomerase 2-alpha (Homo sapiens) (UniProt P11388). Kind of experiment: Poisoning activity at Top2alpha in human CCRF-CEM cells assessed as TOP2-DNA covalent cleavage complex up to 100 uM after 2 hrs by Western blot analysis based ICE assay. Type of experiment: cell-based. The method in brief:
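ICE assay: 60×10^5 CCRF-CEM cells exposed to compound for 2 h, then lysed in 1% Sarkosyl to detect TOP2–DNA covalent cleavage complexes. Etoposide at 10 and 50 μM served as positive control, with one lane co-treated with 10 μM etoposide.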
For orientation: In western blotting, separated proteins are transferred to a membrane and probed.

Experiment [9] has the same target. Kind of experiment: Poisoning activity at Top2alpha in human CCRF-CEM cells assessed as TOP2-DNA covalent cleavage complex up to 50 uM after 2 hrs by Western blot analysis based ICE assay. Type of experiment: cell-based. The method, boiled down:
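60×10^5 CCRF-CEM cells treated 2 h with compound at 10 or 50 μM, alone or combined with 10 μM etoposide, then lysed in 1% Sarkosyl. TOP2-DNA covalent complexes detected by ICE assay. Etoposide at 10 and 50 μM served as positive control.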

T2 sequence (Q9NUW8 whole entry): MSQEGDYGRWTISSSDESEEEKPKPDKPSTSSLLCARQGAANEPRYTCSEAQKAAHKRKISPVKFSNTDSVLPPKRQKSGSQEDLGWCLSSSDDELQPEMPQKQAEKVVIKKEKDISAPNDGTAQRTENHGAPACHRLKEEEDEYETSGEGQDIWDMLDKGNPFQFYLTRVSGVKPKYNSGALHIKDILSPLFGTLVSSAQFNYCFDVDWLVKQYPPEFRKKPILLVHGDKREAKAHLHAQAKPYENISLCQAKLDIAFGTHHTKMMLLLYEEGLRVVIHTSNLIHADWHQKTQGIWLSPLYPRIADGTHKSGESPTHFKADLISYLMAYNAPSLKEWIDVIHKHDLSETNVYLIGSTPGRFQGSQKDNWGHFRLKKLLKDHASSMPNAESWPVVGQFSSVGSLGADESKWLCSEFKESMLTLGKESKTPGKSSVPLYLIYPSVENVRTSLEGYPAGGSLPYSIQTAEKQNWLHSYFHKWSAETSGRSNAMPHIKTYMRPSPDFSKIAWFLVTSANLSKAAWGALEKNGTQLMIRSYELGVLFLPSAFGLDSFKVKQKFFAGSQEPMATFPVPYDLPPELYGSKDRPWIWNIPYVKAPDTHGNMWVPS
Chain of DNA topoisomerase 2-alpha (Homo sapiens) (P11388 whole entry): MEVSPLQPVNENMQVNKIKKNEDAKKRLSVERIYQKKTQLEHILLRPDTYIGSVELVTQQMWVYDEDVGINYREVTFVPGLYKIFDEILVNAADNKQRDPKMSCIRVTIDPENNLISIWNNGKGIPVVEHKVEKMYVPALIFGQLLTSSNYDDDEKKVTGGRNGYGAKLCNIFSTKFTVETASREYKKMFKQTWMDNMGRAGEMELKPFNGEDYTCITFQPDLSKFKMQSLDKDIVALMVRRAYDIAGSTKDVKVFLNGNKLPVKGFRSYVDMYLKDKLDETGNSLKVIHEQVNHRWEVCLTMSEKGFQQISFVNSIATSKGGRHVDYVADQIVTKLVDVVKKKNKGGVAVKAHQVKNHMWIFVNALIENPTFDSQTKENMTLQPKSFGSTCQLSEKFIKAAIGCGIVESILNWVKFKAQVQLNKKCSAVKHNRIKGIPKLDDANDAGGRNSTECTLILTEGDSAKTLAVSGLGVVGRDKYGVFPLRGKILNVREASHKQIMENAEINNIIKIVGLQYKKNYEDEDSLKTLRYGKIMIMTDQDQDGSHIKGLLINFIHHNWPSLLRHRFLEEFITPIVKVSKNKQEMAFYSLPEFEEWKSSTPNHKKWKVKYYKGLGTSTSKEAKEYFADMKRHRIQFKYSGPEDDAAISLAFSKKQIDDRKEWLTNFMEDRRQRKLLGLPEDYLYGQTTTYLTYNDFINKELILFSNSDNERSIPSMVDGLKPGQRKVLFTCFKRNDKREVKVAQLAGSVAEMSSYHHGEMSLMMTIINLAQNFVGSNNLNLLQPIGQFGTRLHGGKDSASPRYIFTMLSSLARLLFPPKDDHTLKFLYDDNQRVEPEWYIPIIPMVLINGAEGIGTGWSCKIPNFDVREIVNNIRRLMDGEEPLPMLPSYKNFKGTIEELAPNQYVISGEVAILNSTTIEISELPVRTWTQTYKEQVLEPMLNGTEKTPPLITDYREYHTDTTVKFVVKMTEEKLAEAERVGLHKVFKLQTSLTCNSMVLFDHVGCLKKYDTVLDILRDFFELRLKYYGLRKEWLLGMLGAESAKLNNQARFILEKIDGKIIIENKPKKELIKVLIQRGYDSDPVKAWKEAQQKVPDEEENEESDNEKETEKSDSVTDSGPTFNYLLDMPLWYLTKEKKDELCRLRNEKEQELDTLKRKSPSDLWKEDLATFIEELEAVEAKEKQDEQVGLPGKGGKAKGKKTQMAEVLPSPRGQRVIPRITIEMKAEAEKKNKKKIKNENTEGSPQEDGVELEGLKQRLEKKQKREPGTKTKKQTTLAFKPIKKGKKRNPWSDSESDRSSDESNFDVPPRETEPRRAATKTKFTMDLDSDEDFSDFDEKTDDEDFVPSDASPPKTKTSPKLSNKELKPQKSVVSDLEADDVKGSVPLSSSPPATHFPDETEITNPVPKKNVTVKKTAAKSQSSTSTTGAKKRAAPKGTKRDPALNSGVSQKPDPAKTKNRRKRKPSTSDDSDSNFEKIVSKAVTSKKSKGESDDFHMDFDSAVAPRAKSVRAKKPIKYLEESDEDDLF

With `Cc1oc2c(c1C(=O)Oc1ccc([N+](=O)[O-])cc1)C(=O)c1ncccc1C2=O`, the IC50 (commonly the concentration at which inhibition is half-maximal) in [1] came to 28 µM; in experiment [2] it was 48 µM.

On to `N#Cc1ccc2cc3c(=O)[nH]c(=O)nc-3n(-c3cccc(-c4nnn[nH]4)c3)c2c1`, for which the results for the inhibition in experiment [3] and in experiment [4] were 100% and “Dose-dependent effect”, respectively.

As to `CCOC(=O)c1noc2c1C(=O)c1ncccc1C2=O`, the inhibition result (in experiment [5]; in [6]; in the experiment filed under Homo sapiens) was “inactive” in each case. The inhibition (in general, the percentage by which the read-out fell short of the control) in experiment [3] is 100%; in experiment [4] it was “Dose-dependent effect”. Besides, the IC50 in experiment [7] came out at 3.1 µM; in [1], 3.3 µM.

As to `Cc1oc2c(c1C(=O)OCCO)C(=O)c1ncccc1C2=O`, the inhibition result in experiment [5] was “inactive”. Further, the inhibition in experiment [3] is 100%; in experiment [4], “Dose-dependent effect”. Moreover, the IC50 is 9.8 µM in experiment [7] and 20 µM in experiment [1].

On to `Cc1oc2c(c1C(=O)OC[C@@H](O)CO)C(=O)c1ncccc1C2=O`, for which the inhibition result in experiment [5] is “inactive”. The results for the inhibition in experiment [3] and in experiment [4] were 100% and “Dose-dependent effect”, respectively. Also, the IC50 in experiment [7] was 14 µM; in experiment [1] it was 12 µM.

`Cc1oc2c(c1C(=O)Oc1cccc(O)c1)C(=O)c1ncccc1C2=O`: in experiment [5], the inhibition result was “inactive”. Besides, the inhibition in experiment [3] was 100%; in experiment [4] it was “Dose-dependent effect”. The IC50 in experiment [7] came out at 8.8 µM; in experiment [1], 29 µM.

In the case of `CCOC(=O)c1c(C)oc2c1C(=O)c1ncccc1C2=O`, the inhibition entry (in [5]; in [6]; in the experiment filed under Homo sapiens) was “inactive” in each case. Besides, the IC50 in experiment [7] amounted to 22 µM; in experiment [1], 11 µM. In addition, the outcome in [8] was inactive.

As to `C#CCCOC(=O)c1c(C)oc2c1C(=O)c1ncccc1C2=O`, the inhibition result in experiment [5] is “inactive”. The figures for the IC50 in experiment [7] and in experiment [1] were 15 µM and 22 µM, respectively.

`Cc1oc2c(c1C(=O)OCCCO)C(=O)c1ncccc1C2=O`: in experiment [5], the inhibition entry was “inactive”. In addition, the inhibition is 100% in experiment [3] and “Dose-dependent effect” in experiment [4]. The IC50 in experiment [7] was determined as 11 µM; in experiment [1], 17 µM.

Turning to `Cc1oc2c(c1C(=O)Oc1cccc(C#N)c1)C(=O)c1ncccc1C2=O`, in experiment [5], the inhibition result was “inactive”. Besides, the IC50 in experiment [7] is 10 µM; in [1] it was 12 µM.

Turning to `COC(=O)c1sccc1OC(=O)c1c(C)oc2c1C(=O)c1ncccc1C2=O`, the IC50 in experiment [7] came to 24 µM; in experiment [1], 22 µM; in experiment [2], 38 µM.

As for `Cc1oc2c(c1C(=O)OCCOCCO)C(=O)c1ncccc1C2=O`, the inhibition result in experiment [5] was “inactive”. In addition, the IC50 in [7] was 13 µM; in experiment [1], 22 µM.

With `Cc1oc2c(c1C(=O)Oc1ccccc1O)C(=O)c1ncccc1C2=O`, the inhibition result in experiment [5] was “inactive”. The inhibition is 100% in [3] and “Dose-dependent effect” in experiment [4]. The values for the IC50 in [7] and in experiment [1] were 6.6 µM and 7.6 µM, respectively.

Regarding `CCOC(=O)c1c(C)oc2c1C(=O)c1cccnc1C2=O`, in experiment [5], the inhibition result is “inactive”. Further, the figures for the IC50 in experiment [7] and in experiment [1] were 54 µM and 43 µM, respectively.

Regarding `Cc1oc2c(c1C(=O)OCCc1ccccc1)C(=O)c1ncccc1C2=O`, the inhibition result in [5] is “inactive”. For the same molecule, the results for the IC50 in experiment [7] and in experiment [1] were 24 µM and 53 µM, respectively.

On to `Cc1oc2c(c1C(=O)OCCC#N)C(=O)c1ncccc1C2=O`, for which the inhibition result in experiment [5] is “inactive”. For the same molecule, the IC50 in experiment [7] stood at 13 µM; in experiment [1] it was 14 µM.

As for `Cc1oc2c(c1C(=O)Oc1ccccc1)C(=O)c1ncccc1C2=O`, the inhibition entry in [5] is “inactive”. Moreover, the figures for the inhibition in experiment [3] and in experiment [4] were 100% and “Dose-dependent effect”, respectively. The IC50 was 10 µM in experiment [7] and 18 µM in [1].

On to `Cc1oc2c(c1C(=O)Oc1cccnc1)C(=O)c1ncccc1C2=O`, for which the inhibition entry in [5] was “inactive”. In addition, the values for the IC50 in experiment [7] and in experiment [1] were 7.7 µM and 8.8 µM, respectively.

As to `Cc1oc2c(c1C(=O)Oc1cccc(-c3cn(CCCO)nn3)c1)C(=O)c1ncccc1C2=O`, the inhibition entry in experiment [5] was “inactive”. Also, the values for the IC50 in [7] and in experiment [1] were 8.3 µM and 8.1 µM, respectively.

Take `Cc1oc2c(c1C(=O)OCCc1cn(CCCO)nn1)C(=O)c1ncccc1C2=O`: the inhibition result in [5] is “inactive”. For the same molecule, the figures for the IC50 in experiment [7] and in experiment [1] were 72 µM and 66 µM, respectively.

For `Cc1oc2c(c1C(=O)OCCc1cn(CCC(=O)O)nn1)C(=O)c1ncccc1C2=O`, the inhibition entry in [5] was “inactive”. Also, the IC50 in [7] stood at 16 µM; in experiment [1] it was 20 µM.

For `Cc1oc2c(c1C(=O)OCC(=O)O)C(=O)c1ncccc1C2=O`, in experiment [5], the inhibition result was “inactive”. The IC50 stood at 37 µM in experiment [7] and 51 µM in [1].

On to `CCOC(=O)c1noc2c1C(=O)c1cccnc1C2=O`, for which the inhibition result (in experiment [5]; in experiment [6]; in the experiment filed under Homo sapiens) was “inactive” in each case. The result in experiment [9] was inactive. In addition, the values for the inhibition in experiment [3] and in experiment [4] were 100% and “Dose-dependent effect”, respectively. The IC50 came out at 2.1 µM in experiment [7] and 1.9 µM in [1].

`Cc1oc2c(c1C(=O)OCCC[n+]1ccc(N(C)C)cc1)C(=O)c1ncccc1C2=O`: in experiment [5], the inhibition entry was “inactive”. Moreover, the figures for the IC50 in experiment [7] and in experiment [1] were 38 µM and 43 µM, respectively.
